Measured values published in ChEMBL document CHEMBL4715714, “Design, synthesis and biological evaluation of thiosemicarbazones, hydrazinobenzothiazoles and arylhydrazones as anticancer agents with a potential to overcome multidrug resistance” (Eur J Med Chem, 2016).
The source made the active and inactive calls. The rule behind the calls is not given here.

Key:
[1] = Selectivity ratio of IC50 for human MES-SA cells transfected with mCherry to IC50 for human MES-SA/DX5 cells transfected with mCherry incubated for 72 hrs by fluorescent assay; assay type: functional
MES-SA/Dx5 [2] = assay: Cytotoxicity against human MES-SA/DX5 cells transfected with mCherry fluorescent protein incubated for 72 hrs in presence of efflux pump inhibitor, Tariquidar by fluorescence assay; assay type: functional, cell-based
How it was run: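 The mCherry-expressing cells (lentiviral) were seeded at 5000 or 2500 per well, attached for 24 h, and exposed 72 h to compounds with Tariquidar coadministered. Live-cell signal was fluorescence at 585 nm excitation and 610 nm emission.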

MES-SA [3] = assay: Cytotoxicity against human MES-SA cells transfected with mCherry fluorescent protein assessed as inhibition of cell proliferation incubated for 72 hrs by fluorescent assay; assay type: functional, cell-based
How it was run: (§1)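 MES-SA and MES-SA/Dx5 cells were made to stably express mCherry by lentiviral transduction. Cells were seeded at 5000 (96-well) or 2500 (384-well) per well, allowed to attach 24 h, then treated with compound dilutions for 72 h. Viability was read as fluorescence, excitation 585 nm, emission 610 nm.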

MES-SA/Dx5 [4] = assay: Cytotoxicity against human MES-SA/DX5 cells transfected with mCherry fluorescent protein assessed as inhibition of cell proliferation incubated for 72 hrs by fluorescent assay; assay type: functional, cell-based; details: Homo sapiens, MES-SA/Dx5, 72 h; how it was run: as §1
MES-SA [5] = assay: Cytotoxicity against human MES-SA cells assessed as inhibition of cell proliferation incubated for 72 hrs by MTT assay; assay type: functional, cell-based
How it was run: (§2)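 Cells were seeded (10000/well for A2780, 5000/well for MES-SA/Dx5 and KB-3-1/V1) and left to attach 12 h, then exposed to compound for 72 h. Medium was removed, and MTT (0.83 mg/mL) was added for 1 h at 37 °C. Cells were lysed in DMSO and absorbance read at 540 nm. Signal was corrected for unstained lysate background, normalized to untreated cells, and IC50 taken from a sigmoidal dose-response fit.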

MES-SA/Dx5 [6] = assay: Cytotoxicity against human MES-SA/DX5 cells assessed as inhibition of cell proliferation incubated for 72 hrs by MTT assay; assay type: functional, cell-based; details: for IC50: MES-SA/Dx5, 72 h; how it was run: as §2
[7] = Selectivity ratio of IC50 for human MES-SA cells to IC50 for human MES-SA/DX5 cells incubated for 72 hrs by MTT assay; assay type: functional
How it was run: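 The selectivity ratio is the IC50 in P-gp-negative parental cells divided by the IC50 in the P-gp-positive resistant partner.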

[8] = Cytotoxicity against human A2780adr cells assessed as inhibition of cell proliferation incubated for 72 hrs by MTT assay; assay type: functional, cell-based; details: A2780 ADR; how it was run: as §2
KB-V1 = assay: Cytotoxicity against human KB-V1 cells assessed as inhibition of cell proliferation incubated for 72 hrs by MTT assay; assay type: functional, cell-based; details: KB-V1, 72 h; how it was run: as §2
A2780 = assay: Cytotoxicity against human A2780 cells assessed as inhibition of cell proliferation incubated for 72 hrs by MTT assay; assay type: functional, cell-based; details: A2780, 72 h; how it was run: as §2
KB 3-1 = assay: Cytotoxicity against human KB-3-1 cells assessed as inhibition of cell proliferation incubated for 72 hrs by MTT assay; assay type: functional, cell-based; details: KB 3-1, 72 h; how it was run: as §2
MES-SA/Dx5 [9] = assay: Cytotoxicity against human MES-SA/DX5 cells incubated for 72 hrs in presence of efflux pump inhibitor, Tariquidar by MTT assay; assay type: functional, cell-based
How it was run: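 Run as the 72 h MTT viability readout (12 h attachment, MTT 0.83 mg/mL for 1 h, DMSO lysis, A540), with the P-gp inhibitor Tariquidar at 1 µM co-present. IC50 came from sigmoidal fits of 2 to 4 independent experiments.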

[10] = Homo sapiens, MES-SA, 72 h, read-out: IC50
[11] = Homo sapiens, MES-SA, 72 h, read-out: pIC50 (converted)

Oc1ccccc1/C=N/NC(=S)Nc1ccccc1
Ratio IC50 [1]: 2.23
Activity (MES-SA/Dx5 [2]): Active
IC50 (MES-SA [3]; [10]): 14 µM
IC50 (MES-SA [3]; [11]): 11.5 µM
IC50 (MES-SA/Dx5 [4]; read-out: IC50): 6.45 µM
IC50 (MES-SA/Dx5 [4]; read-out: pIC50 (converted)): 4.79 µM

C/C(=N\NC(=S)Nc1ccccc1C(F)(F)F)c1ccccn1
IC50 (MES-SA [3]; [10]): 0.033 µM
IC50 (MES-SA [3]; [11]): 0.0324 µM
IC50 (MES-SA/Dx5 [4]; read-out: IC50): 0.161 µM
IC50 (MES-SA/Dx5 [4]; read-out: pIC50 (converted)): 0.141 µM

O=C1Nc2ccccc2/C1=N/Nc1nc2ccccc2s1
IC50 (MES-SA [3]; mes-sa): Not Active
pIC50 (MES-SA [5]): inactive
pIC50 (MES-SA/Dx5 [6]): inactive

COc1ccc(O)c(/C=N/Nc2nc3ccccc3s2)c1
IC50 (MES-SA [3]; [10]): 14.9 µM
IC50 (MES-SA [3]; [11]): 13.2 µM
IC50 (MES-SA/Dx5 [4]; read-out: IC50): 11.6 µM
IC50 (MES-SA/Dx5 [4]; read-out: pIC50 (converted)): 9.33 µM

C/C(=N\NC(=S)Nc1cccc(C(F)(F)F)c1)c1ccccn1
IC50 (MES-SA [3]; [10]): 9.59 µM
IC50 (MES-SA [3]; [11]): 9.55 µM
IC50 (MES-SA/Dx5 [4]; read-out: IC50): 11.7 µM
IC50 (MES-SA/Dx5 [4]; read-out: pIC50 (converted)): 11.7 µM

C/C(=N\Nc1ccccn1)c1ccccn1
IC50 (MES-SA [3]; [10]): 0.102 µM
IC50 (MES-SA [3]; [11]): 0.0776 µM
IC50 (MES-SA/Dx5 [4]; read-out: IC50): 0.059 µM
IC50 (MES-SA/Dx5 [4]; read-out: pIC50 (converted)): 0.0589 µM

C/C(=N\Nc1nc2ccccc2s1)c1ccccc1N
Ratio IC50 [1]: 2.41
IC50 (MES-SA [3]; [10]): 46.2 µM
IC50 (MES-SA [5]; read-out: IC50): 45.6 µM
IC50 (MES-SA [5]; read-out: pIC50 (converted)): 44.7 µM
Ratio IC50 [7]: 1.64
IC50 (MES-SA/Dx5 [4]; read-out: IC50): 19 µM
IC50 (MES-SA/Dx5 [6]; read-out: IC50): 28 µM
IC50 (MES-SA/Dx5 [6]; read-out: pIC50 (converted)): 27.5 µM

COc1ccc(O)c(/C(C)=N/Nc2nc3ccccc3s2)c1
Ratio IC50 [1]: 4.71
Activity (MES-SA/Dx5 [2]): Active
IC50 (MES-SA [3]; [10]): 50.7 µM
IC50 (MES-SA [3]; [11]): 50.1 µM
IC50 (MES-SA/Dx5 [4]; read-out: IC50): 15.4 µM
IC50 (MES-SA/Dx5 [4]; read-out: pIC50 (converted)): 14.1 µM

S=C(N/N=C/c1ccccn1)Nc1ccccc1
IC50 (MES-SA [3]; [10]): 0.72 µM
IC50 (MES-SA [3]; [11]): 0.692 µM
IC50 (MES-SA/Dx5 [4]; read-out: IC50): 0.58 µM
IC50 (MES-SA/Dx5 [4]; read-out: pIC50 (converted)): 0.562 µM

FC(F)(F)c1cccc(NC(=S)N/N=C/c2ccccn2)c1
IC50 (MES-SA [3]; [10]): 0.85 µM
IC50 (MES-SA [3]; [11]): 0.832 µM
IC50 (MES-SA/Dx5 [4]; read-out: IC50): 0.72 µM
IC50 (MES-SA/Dx5 [4]; read-out: pIC50 (converted)): 0.692 µM

C(=N\Nc1nc2ccccc2s1)/c1ccccn1
IC50 ([8]; read-out: IC50): 0.45 µM
IC50 ([8]; read-out: pIC50 (converted)): 0.447 µM
IC50 (KB-V1; read-out: IC50): 0.84 µM
IC50 (KB-V1; read-out: pIC50 (converted)): 0.813 µM
IC50 (MES-SA [3]; [10]): 2.7 µM
IC50 (MES-SA [3]; [11]): 2.69 µM
IC50 (MES-SA [5]; read-out: IC50): 1.42 µM
IC50 (MES-SA [5]; read-out: pIC50 (converted)): 1.41 µM
Ratio IC50 [7]: 1.41
IC50 (A2780; read-out: IC50): 0.59 µM
IC50 (A2780; read-out: pIC50 (converted)): 0.575 µM
IC50 (MES-SA/Dx5 [4]; read-out: IC50): 3.36 µM
IC50 (MES-SA/Dx5 [4]; read-out: pIC50 (converted)): 3.09 µM
IC50 (KB 3-1; read-out: IC50): 0.65 µM
IC50 (KB 3-1; read-out: pIC50 (converted)): 0.646 µM
IC50 (MES-SA/Dx5 [6]; read-out: IC50): 1.02 µM
IC50 (MES-SA/Dx5 [6]; read-out: pIC50 (converted)): 1 µM

Oc1ccccc1/C=N/NC(=S)Nc1cccc(C(F)(F)F)c1
IC50 (MES-SA [3]; [10]): 5.07 µM
IC50 (MES-SA/Dx5 [4]; read-out: IC50): 4.08 µM

Cc1cc(/C=N/Nc2ccccn2)nc2ccccc12
IC50 (MES-SA [3]; [10]): 0.56 µM
IC50 (MES-SA [3]; [11]): 0.537 µM
IC50 (MES-SA/Dx5 [4]; read-out: IC50): 0.4 µM
IC50 (MES-SA/Dx5 [4]; read-out: pIC50 (converted)): 0.398 µM

C/C(=N\Nc1ccccn1)c1ccc2ccccc2n1
IC50 (MES-SA [3]; [10]): 0.48 µM
IC50 (MES-SA [3]; [11]): 0.479 µM
IC50 (MES-SA/Dx5 [4]; read-out: IC50): 0.38 µM
IC50 (MES-SA/Dx5 [4]; read-out: pIC50 (converted)): 0.347 µM

C/C(=N\NC(=S)Nc1ccc(C)cc1)c1ccccc1O
IC50 (MES-SA [3]; [10]): 10.9 µM
IC50 (MES-SA [3]; [11]): 9.77 µM
IC50 (MES-SA/Dx5 [4]; read-out: IC50): 3.46 µM
IC50 (MES-SA/Dx5 [4]; read-out: pIC50 (converted)): 4.37 µM

C(=N\Nc1ccccn1)/c1ccc2ccccc2n1
IC50 (MES-SA [3]; [10]): 0.82 µM
IC50 (MES-SA [3]; [11]): 0.776 µM
IC50 (MES-SA/Dx5 [4]; read-out: IC50): 0.43 µM
IC50 (MES-SA/Dx5 [4]; read-out: pIC50 (converted)): 0.427 µM

NC(=S)N/N=C/c1ncccc1N [TRIAPINE]
Activity (MES-SA/Dx5 [9]): Active
IC50 (MES-SA [3]; [10]): 1.3 µM
IC50 (MES-SA/Dx5 [4]; read-out: IC50): 2.52 µM

COc1ccc(NC(=S)N/N=C/c2cccc(C)n2)cc1
IC50 (MES-SA [3]; [10]): 4.72 µM
IC50 (MES-SA [3]; [11]): 4.68 µM
IC50 (MES-SA/Dx5 [4]; read-out: IC50): 4.22 µM
IC50 (MES-SA/Dx5 [4]; read-out: pIC50 (converted)): 4.17 µM
